Measured values from ChEMBL document CHEMBL4152256, “Structure-activity relationship of new antimalarial 1-aryl-3-susbtituted propanol derivatives: Synthesis, preliminary toxicity profiling, parasite life cycle stage studies, target exploration, and targeted delivery” (Eur J Med Chem, 2018).
Activity calls are given as the source filed them. No cut-off for these calls is given here.

Assays:
Plasmodium falciparum [1] = assay: Antiplasmodial activity against multidrug-resistant Plasmodium falciparum FCR-3 by [3H]-hypoxanthine incorporation assay; format: functional, organism-based, FCR-3/Gambia; conditions: Plasmodium falciparum, FCR-3/Gambia
Summary of the method: (§1)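 Blood-stage P. falciparum 3D7 and FCR-3 were tested by a modified [3H]-hypoxanthine incorporation assay. Chloroquine was the reference in all runs.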

Plasmodium falciparum [2] = assay: Antiplasmodial activity against chloroquine-sensitive Plasmodium falciparum 3D7 by [3H]-hypoxanthine incorporation assay; format: functional, organism-based; conditions: Plasmodium falciparum, 3D7; summary of the method: as §1
[3] = Cytotoxicity against human HepG2A16 cells by MTT assay; format: cell-based; conditions: HepG2A16 cells
Summary of the method: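 MTT viability assay on HepG2-A16 cells, giving CC50 values.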

[4] = Selectivity index, ratio of CC50 for human HepG2A16 cells by MTT assay to IC50 for multidrug-resistant Plasmodium falciparum FCR-3; format: toxicity; conditions: HepG2A16 cells, read-out: Ratio CC50/IC50
Summary of the method: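 HepG2-A16 human hepatoma cells were tested by MTT viability assay to give CC50. Blood-stage activity was measured against the multidrug-resistant P. falciparum FCR-3 strain by [3H]-hypoxanthine incorporation to give IC50. SI = CC50 HepG2 / FCR-3 IC50.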

[5] = Genotoxicity in Salmonella typhimurium TA1535 harboring pSK1002 assessed as survival at 0.004 mg/ml in absence of Sprague-Dawley rat liver S9 fraction after by SOS/umu assay relative to control; format: toxicity, organism-based; conditions: salmonella enterica subsp. enterica serovar typhimurium, read-out: Survival
[6] = Genotoxicity in Salmonella typhimurium TA1535 harboring pSK1002 assessed as umu gene induction at 0.004 mg/ml in absence of Sprague-Dawley rat liver S9 fraction after by SOS/umu assay relative to control; format: toxicity, organism-based; conditions: salmonella enterica subsp. enterica serovar typhimurium, read-out: FC
[7] = Genotoxicity in Salmonella typhimurium TA1535 harboring pSK1002 assessed as survival at 0.004 mg/ml in presence of Sprague-Dawley rat liver S9 fraction after by SOS/umu assay relative to control; format: toxicity, organism-based; conditions: salmonella enterica subsp. enterica serovar typhimurium, read-out: Survival
[8] = Genotoxicity in Salmonella typhimurium TA1535 harboring pSK1002 assessed as umu gene induction at 0.004 mg/ml in presence of Sprague-Dawley rat liver S9 fraction after by SOS/umu assay relative to control; format: toxicity, organism-based; conditions: salmonella enterica subsp. enterica serovar typhimurium, read-out: FC
[9] = Genotoxicity in Salmonella typhimurium TA1535 harboring pSK1002 assessed as survival at 0.002 mg/ml in absence of Sprague-Dawley rat liver S9 fraction after by SOS/umu assay relative to control; format: toxicity, organism-based; conditions: salmonella enterica subsp. enterica serovar typhimurium, read-out: Survival
[10] = Genotoxicity in Salmonella typhimurium TA1535 harboring pSK1002 assessed as umu gene induction at 0.002 mg/ml in absence of Sprague-Dawley rat liver S9 fraction after by SOS/umu assay relative to control; format: toxicity, organism-based; conditions: salmonella enterica subsp. enterica serovar typhimurium, read-out: FC
[11] = Genotoxicity in Salmonella typhimurium TA1535 harboring pSK1002 assessed as survival at 0.002 mg/ml in presence of Sprague-Dawley rat liver S9 fraction after by SOS/umu assay relative to control; format: toxicity, organism-based; conditions: salmonella enterica subsp. enterica serovar typhimurium, read-out: Survival
[12] = Genotoxicity in Salmonella typhimurium TA1535 harboring pSK1002 assessed as umu gene induction at 0.002 mg/ml in presence of Sprague-Dawley rat liver S9 fraction after by SOS/umu assay relative to control; format: toxicity, organism-based; conditions: salmonella enterica subsp. enterica serovar typhimurium, read-out: FC
[13] = Genotoxicity in Salmonella typhimurium TA1535 harboring pSK1002 assessed as survival at 0.001 mg/ml in absence of Sprague-Dawley rat liver S9 fraction after by SOS/umu assay relative to control; format: toxicity, organism-based; conditions: salmonella enterica subsp. enterica serovar typhimurium, read-out: Survival
[14] = Genotoxicity in Salmonella typhimurium TA1535 harboring pSK1002 assessed as umu gene induction at 0.001 mg/ml in absence of Sprague-Dawley rat liver S9 fraction after by SOS/umu assay relative to control; format: toxicity, organism-based; conditions: salmonella enterica subsp. enterica serovar typhimurium, read-out: FC
[15] = Genotoxicity in Salmonella typhimurium TA1535 harboring pSK1002 assessed as survival at 0.001 mg/ml in presence of Sprague-Dawley rat liver S9 fraction after by SOS/umu assay relative to control; format: toxicity, organism-based; conditions: salmonella enterica subsp. enterica serovar typhimurium, read-out: Survival
[16] = Genotoxicity in Salmonella typhimurium TA1535 harboring pSK1002 assessed as umu gene induction at 0.001 mg/ml in presence of Sprague-Dawley rat liver S9 fraction after by SOS/umu assay relative to control; format: toxicity, organism-based; conditions: salmonella enterica subsp. enterica serovar typhimurium, read-out: FC
[17] = Genotoxicity in Salmonella typhimurium TA1535 harboring pSK1002 assessed as survival at 0.0005 mg/ml in absence of Sprague-Dawley rat liver S9 fraction after by SOS/umu assay relative to control; format: toxicity, organism-based; conditions: salmonella enterica subsp. enterica serovar typhimurium, read-out: Survival
[18] = Genotoxicity in Salmonella typhimurium TA1535 harboring pSK1002 assessed as umu gene induction at 0.0005 mg/ml in absence of Sprague-Dawley rat liver S9 fraction after by SOS/umu assay relative to control; format: toxicity, organism-based; conditions: salmonella enterica subsp. enterica serovar typhimurium, read-out: FC
[19] = Genotoxicity in Salmonella typhimurium TA1535 harboring pSK1002 assessed as survival at 0.0005 mg/ml in presence of Sprague-Dawley rat liver S9 fraction after by SOS/umu assay relative to control; format: toxicity, organism-based; conditions: salmonella enterica subsp. enterica serovar typhimurium, read-out: Survival
[20] = Genotoxicity in Salmonella typhimurium TA1535 harboring pSK1002 assessed as umu gene induction at 0.0005 mg/ml in presence of Sprague-Dawley rat liver S9 fraction after by SOS/umu assay relative to control; format: toxicity, organism-based; conditions: salmonella enterica subsp. enterica serovar typhimurium, read-out: FC
[21] = Genotoxicity in Salmonella typhimurium TA1535 harboring pSK1002 assessed as survival at 0.0002 mg/ml in absence of Sprague-Dawley rat liver S9 fraction after by SOS/umu assay relative to control; format: toxicity, organism-based; conditions: salmonella enterica subsp. enterica serovar typhimurium, read-out: Survival
[22] = Genotoxicity in Salmonella typhimurium TA1535 harboring pSK1002 assessed as umu gene induction at 0.0002 mg/ml in absence of Sprague-Dawley rat liver S9 fraction after by SOS/umu assay relative to control; format: toxicity, organism-based; conditions: salmonella enterica subsp. enterica serovar typhimurium, read-out: FC
[23] = Genotoxicity in Salmonella typhimurium TA1535 harboring pSK1002 assessed as survival at 0.0002 mg/ml in presence of Sprague-Dawley rat liver S9 fraction after by SOS/umu assay relative to control; format: toxicity, organism-based; conditions: salmonella enterica subsp. enterica serovar typhimurium, read-out: Survival
[24] = Genotoxicity in Salmonella typhimurium TA1535 harboring pSK1002 assessed as umu gene induction at 0.0002 mg/ml in presence of Sprague-Dawley rat liver S9 fraction after by SOS/umu assay relative to control; format: toxicity, organism-based; conditions: salmonella enterica subsp. enterica serovar typhimurium, read-out: FC
Plasmodium berghei [25] = assay: Antiplasmodial activity against Plasmodium berghei ANKA infected in mouse assessed as inhibition of parasitemia at 50 mg/kg/day, po for 4 consecutive days starting from 2 hrs post infection by MSF assay relative to control; format: functional
Summary of the method: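 Swiss male mice (20 ± 2 g) infected ip with 10^7 P. berghei ANKA parasitized cells (day 0). Five per group dosed orally 2 h after infection and daily on days 0–3. Test compounds at 50 mg/kg/day in water:DMSO; chloroquine diphosphate at 3 mg/kg/day; vehicle controls. Parasitemia measured on day 4 by MSF assay; survival checked daily.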

Plasmodium berghei [26] = assay: Antiplasmodial activity against Plasmodium berghei ANKA infected in mouse assessed as mouse survival time at 50 mg/kg/day, po for 4 consecutive days starting from 2 hrs post infection by MSF assay; format: functional
Summary of the method: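 Swiss male mice (20 ± 2 g) infected i.p. with 10^7 P. berghei ANKA parasitized cells in 0.1 mL 0.9% saline (day 0). Oral dosing began 2 h post-infection and continued daily on days 0–3, five mice per batch. Test drugs were given at 50 mg/kg/day in water:DMSO and chloroquine diphosphate at 3 mg/kg/day; a vehicle control was included. Survival was checked daily, and parasitemia was read on day 4 by modified MSF assay.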

[27] = Solubility of the compound in DSPC:cholesterol:DSPE-PEG2000-Mal:DOPE-Rho lipid mixture at 250 uM; format: physicochemical
Summary of the method: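 Compound added at 250 µM drug to the initial liposome lipid mixture (10 mM total lipid); precipitation and UV-visible absorbance above 300 nm assessed after encapsulation, removal of unencapsulated material and extraction with 1% w/v SDS in RPMI-A.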

[28] = Genotoxicity in Salmonella typhimurium TA1535 harboring pSK1002 assessed as survival at 0.016 mg/ml in absence of Sprague-Dawley rat liver S9 fraction after by SOS/umu assay relative to control; format: toxicity, organism-based; conditions: salmonella enterica subsp. enterica serovar typhimurium, read-out: Survival
[29] = Genotoxicity in Salmonella typhimurium TA1535 harboring pSK1002 assessed as umu gene induction at 0.016 mg/ml in absence of Sprague-Dawley rat liver S9 fraction after by SOS/umu assay relative to control; format: toxicity, organism-based; conditions: salmonella enterica subsp. enterica serovar typhimurium, read-out: FC
[30] = Genotoxicity in Salmonella typhimurium TA1535 harboring pSK1002 assessed as survival at 0.016 mg/ml in presence of Sprague-Dawley rat liver S9 fraction after by SOS/umu assay relative to control; format: toxicity, organism-based; conditions: salmonella enterica subsp. enterica serovar typhimurium, read-out: Survival
[31] = Genotoxicity in Salmonella typhimurium TA1535 harboring pSK1002 assessed as umu gene induction at 0.016 mg/ml in presence of Sprague-Dawley rat liver S9 fraction after by SOS/umu assay relative to control; format: toxicity, organism-based; conditions: salmonella enterica subsp. enterica serovar typhimurium, read-out: FC
[32] = Genotoxicity in Salmonella typhimurium TA1535 harboring pSK1002 assessed as survival at 0.008 mg/ml in absence of Sprague-Dawley rat liver S9 fraction after by SOS/umu assay relative to control; format: toxicity, organism-based; conditions: salmonella enterica subsp. enterica serovar typhimurium, read-out: Survival
[33] = Genotoxicity in Salmonella typhimurium TA1535 harboring pSK1002 assessed as umu gene induction at 0.008 mg/ml in absence of Sprague-Dawley rat liver S9 fraction after by SOS/umu assay relative to control; format: toxicity, organism-based; conditions: salmonella enterica subsp. enterica serovar typhimurium, read-out: FC
[34] = Genotoxicity in Salmonella typhimurium TA1535 harboring pSK1002 assessed as survival at 0.008 mg/ml in presence of Sprague-Dawley rat liver S9 fraction after by SOS/umu assay relative to control; format: toxicity, organism-based; conditions: salmonella enterica subsp. enterica serovar typhimurium, read-out: Survival
[35] = Genotoxicity in Salmonella typhimurium TA1535 harboring pSK1002 assessed as umu gene induction at 0.008 mg/ml in presence of Sprague-Dawley rat liver S9 fraction after by SOS/umu assay relative to control; format: toxicity, organism-based; conditions: salmonella enterica subsp. enterica serovar typhimurium, read-out: FC

| Compound | IC50 (Plasmodium falciparum [1]) | IC50 (Plasmodium falciparum [2]) | CC50 [3] | selectivity ratio [4] | viability at 0.004 mg/ml [5] | fold induction at 0.004 mg/ml [6] | viability at 0.004 mg/ml [7] | fold induction at 0.004 mg/ml [8] | viability at 0.002 mg/ml [9] | fold induction at 0.002 mg/ml [10] | viability at 0.002 mg/ml [11] | fold induction at 0.002 mg/ml [12] | viability at 0.001 mg/ml [13] | fold induction at 0.001 mg/ml [14] | viability at 0.001 mg/ml [15] | fold induction at 0.001 mg/ml [16] | viability at 0.0005 mg/ml [17] | fold induction at 0.0005 mg/ml [18] | viability at 0.0005 mg/ml [19] | fold induction at 0.0005 mg/ml [20] | also measured |
| --- | --- | --- | --- | --- | --- | --- | --- | --- | --- | --- | --- | --- | --- | --- | --- | --- | --- | --- | --- | --- | --- |
| OC(CCN1CCN(C(c2ccccc2)c2ccccc2)CC1)c1ccc(F)cc1 (stereo not given) | 0.62 µM | 1.08 µM | 252 µM | 406 | 97.8% | 1 | 87% | 1 | 95.9% | 1.5 | 89.6% | 1.1 | 94.9% | 1 | 95.7% | 1 | 100% | 1 | 86.4% | 1.1 | viability at 0.0002 mg/ml [21]: 102%; fold induction at 0.0002 mg/ml [22]: 1.1; viability at 0.0002 mg/ml [23]: 101%; fold induction at 0.0002 mg/ml [24]: 1; inhibition (Plasmodium berghei [25]): inactive; MSD (Plasmodium berghei [26]): 8 days; solubility [27]: Insoluble |
| OC(CCN1CCN(C(c2ccccc2)c2ccccc2)CC1)c1ccc(Cl)cc1 (stereo not given) | 3.93 µM | 24.9 µM | 462 µM | 118 | 102% | 1 | 89.5% | 1 | 108% | 1 | 88.9% | 0.7 | 106% | 1.1 | 96.7% | 0.6 | 110% | 0.9 | 94.3% | 0.6 | viability at 0.016 mg/ml [28]: 112%; fold induction at 0.016 mg/ml [29]: 0.9; viability at 0.016 mg/ml [30]: 86.6%; fold induction at 0.016 mg/ml [31]: 1.1; viability at 0.008 mg/ml [32]: 125%; fold induction at 0.008 mg/ml [33]: 0.9; viability at 0.008 mg/ml [34]: 98.8%; fold induction at 0.008 mg/ml [35]: 0.9; viability at 0.0002 mg/ml [21]: 105%; fold induction at 0.0002 mg/ml [22]: 1; viability at 0.0002 mg/ml [23]: 96.4%; fold induction at 0.0002 mg/ml [24]: 1; solubility [27]: Insoluble |
